This is a sample that favours compounds with a hit; in the whole collection about 2.3% have one here.
TRPC4 block = blocks the mouse TRPC4 cation channel; Q9QUQ5; HEK293 TRPC4beta/mu-opioid, DAMGO-evoked Fluo4 calcium flux; stronger effect = lower value; B-score at 10 µM; 300,000 tested, 0.39% active;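 active = B-score over 3 SD under the library average, no early fluorescence shift, positive overall ratio signal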
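Assay system: HEK293 cells with stable TRPC4beta plus mu-opioid receptor expression. Dosing: single dose. Measured by: Fluo4 Ca2+ flux fluorescence. Also added: DAMGO in two steps, submaximal then maximal. Read-out: B score from integrated Fluo4 fluorescence ratio.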
TRPC4 PAM = allosterically enhances the mouse TRPC4 cation channel. Q9QUQ5. HEK293 TRPC4beta/mu-opioid, DAMGO EC20, Fluo-4 Ca2+ flux; stronger effect = higher value. B-score at 10 µM. 310,000 tested, 0.42% active. AID 2227;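 active = B-score of calcium response area above 5 SD of library B-scores, with initial fluorescence ratio within 5 SD of library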;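 note: B-score of integrated fluorescence ratio over time as area under calcium response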
TRPC6 activator = mouse TRPC6 channel activation; B-score at 10 µM; AID 2550; HEK293-TRPC6 membrane potential dye fluorescence; stronger effect = higher value; 310,000 tested, 0.13% active;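 active = B-score of the integrated fluorescence ratio above library mean plus 3 SD, and starting fluorescence ratio within library mean plus 5 SD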;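 note: higher score means more depolarization so channel activation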
TRPC4 act = opens the mouse TRPC4 cation channel | Q9QUQ5 | AID 2237 | HEK293 TRPC4beta/mu-opioid, Fluo4 calcium fluorescence; stronger effect = higher value | 310,000 tested, 0.49% active | B-score at 10 µM;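 active = B-score above 5 SD of library B-scores, and initial fluorescence ratio not above library mean plus 5 SD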;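 note: positive B-score marks a calcium rise read as TRPC4 activation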
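Assay system – TRPC4beta and mu-opioid receptor HEK293 stable cells · Measured by – Fluo4 fluorescence, kinetic · Schedule – dye loading 45 min room temperature, 110 s kinetic read · Read-out – B-scored integrated calcium fluorescence ratio · Controls – buffer and maximal DAMGO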
TRPC6 inhibitor = mouse TRPC6 channel inhibition; Q61143; HEK293-TRPC6, membrane potential dye, ACh-evoked depolarization; stronger effect = lower value; B-score at 10 µM; 310,000 tested, 1.1% active;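 active = B-score under library mean minus 3 SD, initial fluorescence not abnormally high, positive integrated signal ratio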;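 note: B-score derived from integrated fluorescence ratio over the kinetic read; more negative B-score means stronger inhibition of depolarization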
Numbers without * were called inactive; i = inactive.

SMILES | TRPC4 block | TRPC4 PAM | TRPC6 activator | TRPC4 act | TRPC6 inhibitor
CC(C)Cc1ccc(CN2CCCC(NC(=O)CCN3CCCCC3=O)C2)cc1 (configuration not stated) | i | i | i | i | i
Cc1ccccc1N1CC(O)(c2cccs2)[N+]2=C1CCCC2 (configuration not stated) | -9* | i | i | i | i
COc1ccc(C(=O)C2CCCN(C3Cc4ccccc4C3)C2)cc1OC (configuration not stated) | i | i | i | 87* | i
O=C(O)c1ccccc1NC(=S)NC(=O)c1sc2ccccc2c1Cl | i | i | i | i | i
CN(C)CCN(C(=O)c1ccc(Br)s1)c1nc2cc3c(cc2s1)OCCO3 | i | i | i | i | i
CC(C)Oc1ccccc1C1CC(=O)Nc2cc3c(cc21)OCCO3 (configuration not stated) | i | 82* | i | i | i
O=C1NC(=S)S/C1=C/c1ccc(Oc2cnccn2)cc1 | i | i | i | i | i
Cc1cc(Cl)c(OCCCN(C)C)c(Br)c1 | i | i | i | i | i
c1cncc(CNc2nc(-c3cccnc3)nc3ccccc23)c1 | i | i | i | i | i
CCN1CCN(c2ccc(S(=O)(=O)N3CCCCC3)cc2NC(=O)C(C)Oc2ccc(F)cc2)CC1 (configuration not stated) | i | i | i | 96* | i
CCN1C(=NCCc2ccccn2)N[C@@H](c2cccc(F)c2)C(C(=O)OC)=C1C | i | i | i | i | i
COc1cc(NC(=O)CCCNC(=O)Cn2cnc3sc(C)c(C)c3c2=O)cc(OC)c1OC | i | i | i | i | i
C=CCNC(=O)/C(C#N)=C/c1ccc2c(c1)OCCO2 | i | i | i | i | i
COc1ccc2[nH]cc(CCN=C3SCC(=O)N3C)c2c1 | i | i | i | i | i
Cc1ccccc1C(=O)NC1CC2CCC(C1)N2Cc1ccccc1 (configuration not stated) | -5* | i | i | i | i
CCNc1nc(NC(C)C)nc(N(n2cnnc2)S(=O)(=O)c2ccc(C)cc2)n1 | i | i | i | i | i
Cc1ccc(-c2cnc(NCc3cc4c(cc3[N+](=O)[O-])OCO4)n2C)cc1C | i | i | i | i | i
Cc1ccc(C(=O)NNC(=S)NC(=O)c2ccc(Cl)cc2)cc1 | i | i | i | 222* | i
O=C(N/N=C/c1ccccn1)c1[nH]c2ccc([N+](=O)[O-])cc2c1-c1ccccc1 | -6* | i | i | i | i
COC(=O)CS(=O)(=O)c1cc(Br)cc2c1N(C(C)=O)CC2 | i | i | i | i | i
COc1ccc(Cl)cc1N(CC(=O)Nc1ccccc1C(=O)N1CCOCC1)S(C)(=O)=O | i | i | i | i | i
CC1CCc2c(sc(/N=C/N(C)C)c2C#N)C1 (configuration not stated) | -6* | i | i | i | i
N#CC1=C(N)OC2=C(CN(Cc3ccccc3)C/C2=C\c2cccnc2)C1c1cccnc1 (configuration not stated) | i | i | i | i | i
CN(C(=O)COC(=O)CNC(=O)c1ccc2ccccc2c1)c1c(N)n(Cc2ccccc2)c(=O)[nH]c1=O | i | i | i | i | i
COC(=O)c1ccccc1NC(=S)NC(=O)C1CCCCC1 | i | 16* | i | i | i
SMILES | TRPC4 block | TRPC4 PAM | TRPC6 activator | TRPC4 act | TRPC6 inhibitor
COCCN(C(=O)CSc1nc2ccc(Cl)cc2[nH]1)c1c(N)n(Cc2ccccc2)c(=O)[nH]c1=O | -5* | i | i | i | i
C=CCN(CC(O)c1cccc([N+](=O)[O-])c1)C(C)CCc1ccccc1 (configuration not stated) | -5* | i | i | i | i
CCOC(=O)C1(CCc2ccccc2)CCN(Cc2ccc(OC)cc2)CC1 | i | i | i | 119* | i
Fc1ccc(Nc2ncnc3sc4c(c23)CCC4)cc1 | i | 66* | i | i | i
Cc1sc2c(c1C)C(O)=C(C(=O)Nc1ccccc1)S(=O)(=O)N2C | i | i | i | i | i
Fc1ccc(CN2CCC(Cc3ccccc3)CC2)cc1F | -6* | i | i | i | i
CCNC(=O)N1c2ccc(OCC)cc2C(C)=CC1(C)C | -7* | i | i | i | i
O=C(O)CCC(=O)NN1C(=O)c2ccccc2NC1c1ccc(F)cc1 (configuration not stated) | i | 11* | i | i | i
CN1CCN(C(=O)N2c3ccccc3C=Cc3ccccc32)CC1 | i | 13* | i | i | i
c1ccc2c(c1)nnn2-c1ncnc2sc3c(c12)CCCC3 | -6* | i | i | i | i
Cc1nc(N2CCN(c3ccccn3)CC2)c2c(C)c(C(=O)N3CCN(c4ccccc4F)CC3)sc2n1 | -9* | i | i | i | i
COc1cc(Br)cc(C2C3=C(CCCC3=O)N(c3ccc(F)cc3)C3=C2C(=O)CCC3)c1O | i | 70* | i | i | i
O=C(c1ccccc1)N(Cc1ccccc1)c1ccccn1 | i | i | i | i | i
NNc1nc(-c2ccccc2Cl)nc2sc3c(c12)CCCC3 | i | 12* | i | i | i
O=C1CC(N2CCSCC2)C(=O)N1CCc1ccccc1 (configuration not stated) | i | i | i | i | i
CC(C)(C)c1ccc(S(=O)(=O)N2CCN(C3CCCC3)CC2)cc1 | i | i | i | i | i
CCOc1c(Cl)cc(CNCC(C)C)cc1OC | i | i | i | i | i
Cc1cc(NC(=O)C(C)SCC(=O)N(Cc2ccccc2)c2ccccc2)no1 (configuration not stated) | -7* | i | i | i | i
COc1ccccc1N(Cc1cc2cccc(C)c2[nH]c1=O)C(=O)C(C)C | i | i | i | i | i
CCn1c(N2CCN(C(=O)NC3CCCCC3)CC2)nc2ccccc21 | i | i | i | 46* | i
N=C(N)SCc1ccccn1 | i | 38* | i | i | i
CC1CCN(CCNC(=O)C2CCCN(S(=O)(=O)c3cccc4nsnc34)C2)CC1 (configuration not stated) | i | 12* | i | i | i
CCOC(=O)C1(CCOC)CCN(Cc2ccncc2)CC1 | i | i | i | i | i
